Changes are numbered by the printed parent chain.
Legend:
[1] = molecular target: T1, CNGA3 P99L, A105P (PA-LP) channels (Homo sapiens, UniProt Q16281, A105P/P99L); test: Inside-out patch clamp, CNGA3 P99L, A105P; type: biochemical; conditions: after PIP3 or PIP2 application
T1 sequence (Q16281 1-694 P99L/A105P): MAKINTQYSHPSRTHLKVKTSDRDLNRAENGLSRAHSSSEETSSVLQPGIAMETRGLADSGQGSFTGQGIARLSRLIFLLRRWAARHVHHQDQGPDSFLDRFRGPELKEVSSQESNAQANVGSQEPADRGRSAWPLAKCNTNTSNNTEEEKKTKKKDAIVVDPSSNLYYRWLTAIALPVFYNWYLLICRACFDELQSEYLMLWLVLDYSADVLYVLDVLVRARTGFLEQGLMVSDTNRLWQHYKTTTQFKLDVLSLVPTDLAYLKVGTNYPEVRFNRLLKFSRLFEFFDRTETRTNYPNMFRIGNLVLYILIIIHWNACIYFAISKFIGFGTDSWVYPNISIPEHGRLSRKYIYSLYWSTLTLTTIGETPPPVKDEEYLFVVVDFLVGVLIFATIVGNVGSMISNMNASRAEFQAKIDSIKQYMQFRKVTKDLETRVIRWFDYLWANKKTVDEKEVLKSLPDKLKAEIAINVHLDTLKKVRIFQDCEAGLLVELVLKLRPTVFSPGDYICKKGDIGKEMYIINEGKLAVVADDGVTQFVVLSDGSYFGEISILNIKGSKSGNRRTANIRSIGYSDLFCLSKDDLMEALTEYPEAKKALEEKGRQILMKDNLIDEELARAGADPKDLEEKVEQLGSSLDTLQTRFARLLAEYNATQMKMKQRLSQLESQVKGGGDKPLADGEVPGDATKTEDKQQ

[2] = molecular target: T2, heteromeric CNGA3+CNGB3 channels (Homo sapiens, UniProt Q16281+Q9NQW8); test: Inside-out patch clamp, heteromeric CNGA3+CNGB3; type: biochemical
T2 sequence (Q16281 1-694): T1 sequence (Q16281 1-694 P99L/A105P) with L99P, P105A
T2 sequence (Q9NQW8 1-809): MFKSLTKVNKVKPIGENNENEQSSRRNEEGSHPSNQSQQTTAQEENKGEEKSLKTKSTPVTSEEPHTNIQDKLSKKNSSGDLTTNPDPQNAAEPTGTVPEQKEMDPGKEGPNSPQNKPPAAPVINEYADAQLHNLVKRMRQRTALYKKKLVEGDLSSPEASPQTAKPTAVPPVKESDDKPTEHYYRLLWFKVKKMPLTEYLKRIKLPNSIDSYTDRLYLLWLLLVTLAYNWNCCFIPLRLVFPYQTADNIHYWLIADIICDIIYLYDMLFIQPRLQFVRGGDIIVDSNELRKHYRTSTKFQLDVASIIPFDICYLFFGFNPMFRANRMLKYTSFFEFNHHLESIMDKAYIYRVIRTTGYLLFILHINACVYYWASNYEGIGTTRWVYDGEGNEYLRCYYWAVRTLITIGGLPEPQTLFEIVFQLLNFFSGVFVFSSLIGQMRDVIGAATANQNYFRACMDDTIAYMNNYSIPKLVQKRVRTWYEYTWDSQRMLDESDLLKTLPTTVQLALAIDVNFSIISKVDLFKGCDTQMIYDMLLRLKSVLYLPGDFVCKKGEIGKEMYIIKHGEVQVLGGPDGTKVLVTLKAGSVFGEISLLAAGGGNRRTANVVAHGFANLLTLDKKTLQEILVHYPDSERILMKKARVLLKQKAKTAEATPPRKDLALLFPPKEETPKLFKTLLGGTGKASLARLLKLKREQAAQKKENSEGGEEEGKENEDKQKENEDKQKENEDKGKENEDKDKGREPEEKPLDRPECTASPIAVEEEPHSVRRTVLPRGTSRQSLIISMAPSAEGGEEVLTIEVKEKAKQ

[3] = molecular target: T3, A3-N7R-A,RR-QQ+B3 channels (Homo sapiens, UniProt Q16281+Q9NQW8, R101A/R103A/R643Q/R646Q/R72A/R75A/R81A/R82A/R86A); test: Inside-out patch clamp, A3-N7R-A,RR-QQ+B3; type: biochemical; conditions: 10 µM PIP2 or 1 µM PIP3
T3 sequence (Q16281 1-694 R72A/R75A/R81A/R82A/R86A/R101A/R103A/R643Q/R646Q): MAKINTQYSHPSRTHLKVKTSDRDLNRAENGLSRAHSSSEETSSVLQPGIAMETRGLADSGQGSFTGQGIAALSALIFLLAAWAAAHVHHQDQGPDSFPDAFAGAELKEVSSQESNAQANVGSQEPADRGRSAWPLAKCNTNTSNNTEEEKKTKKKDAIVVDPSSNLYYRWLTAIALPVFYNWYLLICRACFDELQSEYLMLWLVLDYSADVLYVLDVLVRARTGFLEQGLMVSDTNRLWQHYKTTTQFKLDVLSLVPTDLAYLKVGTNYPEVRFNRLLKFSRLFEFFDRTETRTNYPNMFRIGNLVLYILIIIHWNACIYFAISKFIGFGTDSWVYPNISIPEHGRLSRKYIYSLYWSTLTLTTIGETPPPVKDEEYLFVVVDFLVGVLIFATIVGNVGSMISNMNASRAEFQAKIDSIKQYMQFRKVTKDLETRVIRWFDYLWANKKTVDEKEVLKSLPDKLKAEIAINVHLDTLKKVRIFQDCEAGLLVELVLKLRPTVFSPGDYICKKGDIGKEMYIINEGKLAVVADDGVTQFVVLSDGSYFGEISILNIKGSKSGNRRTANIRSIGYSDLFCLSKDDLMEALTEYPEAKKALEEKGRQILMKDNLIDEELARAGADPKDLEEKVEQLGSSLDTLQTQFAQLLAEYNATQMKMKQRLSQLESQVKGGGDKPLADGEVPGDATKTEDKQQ
T3 sequence (Q9NQW8 1-809): T2 sequence (Q9NQW8 1-809)
In short: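 Subunit cRNAs (~20 ng, B in excess over A) injected into stage IV Xenopus oocytes; inside-out patches 2–7 d later, 20–22°C, symmetric 130 mM NaCl, 0.2 mM EDTA, 3 mM Hepes pH 7.2. Heteromer formation checked by 25 µM l-cis-diltiazem with 1 mM cGMP. diC8 phosphoinositides applied intracellularly in phosphatase-inhibitor cocktail. cGMP dose–response at +80 mV, leak-subtracted, Hill fit before/after for K1/2; mean ± SEM.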

[4] = molecular target: CNGA1 homomeric channels (Bos taurus, UniProt Q00194); test: Inside-out patch clamp, homomeric CNGA1; type: biochemical, bovine; conditions: PIP3 or PIP2 application
Sequence of CNGA1 homomeric channels (Q00194 whole entry): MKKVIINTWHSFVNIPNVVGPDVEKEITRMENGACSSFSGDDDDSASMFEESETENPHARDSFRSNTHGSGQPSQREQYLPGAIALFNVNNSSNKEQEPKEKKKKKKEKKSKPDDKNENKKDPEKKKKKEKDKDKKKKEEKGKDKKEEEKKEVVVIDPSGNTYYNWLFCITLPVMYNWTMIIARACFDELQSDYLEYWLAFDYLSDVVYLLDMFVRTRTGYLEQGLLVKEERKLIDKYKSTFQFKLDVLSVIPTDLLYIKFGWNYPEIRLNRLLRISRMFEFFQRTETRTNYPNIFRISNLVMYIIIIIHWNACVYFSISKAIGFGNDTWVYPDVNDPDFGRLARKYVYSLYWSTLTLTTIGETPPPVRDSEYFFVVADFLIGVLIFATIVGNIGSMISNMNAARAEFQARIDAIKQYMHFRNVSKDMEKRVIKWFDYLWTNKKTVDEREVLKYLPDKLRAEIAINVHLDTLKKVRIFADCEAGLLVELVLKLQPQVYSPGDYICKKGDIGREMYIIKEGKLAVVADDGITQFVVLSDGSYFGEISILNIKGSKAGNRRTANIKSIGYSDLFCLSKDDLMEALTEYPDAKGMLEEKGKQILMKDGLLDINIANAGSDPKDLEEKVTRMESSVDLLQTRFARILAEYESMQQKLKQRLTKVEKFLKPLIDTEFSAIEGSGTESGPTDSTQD

[5] = molecular target: T4, human CNGA3 wild-type homomeric channels (Homo sapiens, UniProt Q16281); test: Inside-out patch clamp, homomeric CNGA3 wild type expressed in X. laevis oocytes; type: biochemical
T4 sequence (Q16281 1-694): T1 sequence (Q16281 1-694 P99L/A105P) with L99P, P105A

[6] = tested on: CNG channels; conditions: ref Fodor et al., 1997; cited from earlier work
[7] = mean, after 1 µM PIP3 or 10 µM PIP2
[8] = representative patch, after PIP3 or PIP2

Compound: phosphatidylinositol (4,5)-biphosphate [PIP2]
- Hill coefficient h after phosphoinositide [1]: 1.7
- K1/2 cGMP after phosphoinositide [1]: 8.7 ± 0.4 µM
- effect on currents elicited by 5 µM cGMP ([2]; 1 µM PIP3 or 10 µM PIP2): attenuated the currents
- Imax cAMP/cGMP after phosphoinositide ([2]; after PIP2 or PIP3 application): 0.27 ± 0.02
- Hill coefficient h after phosphoinositide [2, 7]: 1.6
- K1/2 cGMP after phosphoinositide [2, 7]: 23.4 ± 1.8 µM
- Hill coefficient h after phosphoinositide [2, 8]: 1.6
- K1/2 cGMP after phosphoinositide [2, 8]: 24.5 µM
- Imax cGMP compared with initial values ([2]; saturating cGMP, after 1 µM PIP3 or 10 µM PIP2): 85.3 ± 3.7%
- regulation of apparent cGMP affinity [3]: insensitive to regulation
- effect on relative cAMP efficacy [4]: decreased relative cAMP efficacy
- effect on maximal cGMP current ([5]; 1 mM cGMP): not significantly altered
- K1/2 cAMP after phosphoinositide ([5]; apparent cAMP affinity after PIP3 or PIP2 application): 1.13 ± 0.04 mM

Compound: poly-lysine
- Imax cAMP/cGMP after poly-lysine ([5]; poly-lysine applied to control patches (no exogenous PIPn)): 0.10 ± 0.01

Compound: C=C1[C@@H](C)[C@H]2[C@H](Cc3ccccc3)NC(=O)[C@]23[C@H](OC(C)=O)/C=C/[C@@](C)(O)C(=O)[C@@H](C)C/C=C/[C@H]3[C@@H]1O [cyto D, cytochalasin D]
- effect on cAMP efficacy ([5]; 10 µM cyto D applied to inside-out patches): decrease in cAMP efficacy

Compound: CCCCNc1ccc(C(=O)OCCN(C)C)cc1 [tetracaine]
- greater affinity for closed compared with open channels [6]: ~1,000 fold
